Bioassay records deposited in PubChem BioAssay by several laboratories.
The list is not random: actives were taken first. Their share in the collection is about 1.5%.
Runt-SMMHC FRET = blocks binding of human RUNX1 Runt domain to CBFb-SMMHC. Q01196+Q13951. Cerulean-Runt/Venus-CBFb-SMMHC FRET ratio 530/480, 1 h. inhibition, % at 20 µM. 0.74% of 220,000 active;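 active = mean inhibition across duplicate retests at 20 µM reaching about 50%, limit read from the data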;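 also: 0% = DMSO wells and 100% = wells with excess untagged CBFb-SMMHC; inhibitors lower the FRET ratio by blocking Runt binding to CBFb-SMMHC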
Target sequence (Q01196 whole entry, looked up, the tested form may be a part): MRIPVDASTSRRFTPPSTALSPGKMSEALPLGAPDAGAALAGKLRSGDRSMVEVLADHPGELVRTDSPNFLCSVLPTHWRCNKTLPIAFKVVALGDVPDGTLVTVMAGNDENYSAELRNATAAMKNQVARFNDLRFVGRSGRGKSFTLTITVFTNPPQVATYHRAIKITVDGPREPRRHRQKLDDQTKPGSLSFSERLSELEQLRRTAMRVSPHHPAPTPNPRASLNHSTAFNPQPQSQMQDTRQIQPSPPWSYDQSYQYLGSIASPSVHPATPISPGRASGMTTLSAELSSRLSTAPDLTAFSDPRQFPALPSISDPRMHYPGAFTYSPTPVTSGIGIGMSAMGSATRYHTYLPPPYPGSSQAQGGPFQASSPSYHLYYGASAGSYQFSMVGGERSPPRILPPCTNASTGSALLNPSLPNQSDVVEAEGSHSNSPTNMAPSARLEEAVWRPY
Target sequence (Q13951 whole entry, looked up, the tested form may be a part): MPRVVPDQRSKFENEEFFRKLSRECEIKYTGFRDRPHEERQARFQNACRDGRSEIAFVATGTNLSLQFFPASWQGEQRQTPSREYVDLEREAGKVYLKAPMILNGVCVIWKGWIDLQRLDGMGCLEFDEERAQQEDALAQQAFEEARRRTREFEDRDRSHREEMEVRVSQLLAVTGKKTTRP
Runt-CBFb FRET = blocks binding of human RUNX1 Runt domain to CBFb; Q01196+Q13951; Cerulean-Runt/Venus-CBFb FRET ratio 530/480, 1 h; 0.46% of 220,000 active; inhibition, % at 20 µM;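 active = inhibition over about 50% at 20 µM in the single-dose screen, limit read from the data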;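 also: 0% = DMSO wells and 100% = excess unlabeled CBFb competitor control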
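System: Cerulean-labeled Runt domain protein | Quantity: 100 nM of each labeled protein | Schedule: 1 h compound exposure, room temperature | Detection: Fluorescence energy transfer, 422 nm excitation, 530/480 nm emission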
RanGTP-Imp inh = inhibitors of RanGTP-importin-beta interaction, primary screen, biochemical, FRET, CFP-Ran, YFP-importin-beta, homogeneous; inhibition, % (no concentration beside the values); 1.1% of 300,000 active; cell-free CFP-Ran/YFP-importin-beta FRET ratio;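 active = more than half of the replicate wells show a fall in the fluorescence ratio signal beyond about 16%, limit read from the data, passing the limit was not always enough; inconclusive = exactly half of the replicate wells pass the set limit; inactive = fewer than half of replicates pass the limit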;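 also: 0% = DMSO wells and 100% = Ran loaded with GDP instead of GTP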
CaV13 ICDI inh = Disruptors of the CACNA1D IQ motif to Ca2+-dependent inactivation inhibitor domain association, primary screening, Förster resonance energy transfer in intact living … | inhibition, % at 12.3 µM | HEK cells, CFP/YFP FRET ICDI-IQ, plate reader, 10 min; percent FRET-ratio fall versus neutral wells | 0.098% of 340,000 active;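 active = mean replicate inhibition of at least 30% and at least 1% of replicates passing that level; inconclusive = only one of the two criteria is met; inactive = neither criterion is met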;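 also: 0% = median of the neutral control wells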
Hck-Nef inh = inhibitors of human Hck kinase activated by Nef; P08631; Recombinant Hck-YEEI plus Nef, Z-Lyte FRET kinase assay; inhibition, % at 20 µM; 0.68% of 220,000 active; AID 463187;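 active = Hck-Nef kinase inhibition above about 50%, limit read from the data; inactive = inhibition below that limit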;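 also: 0% = DMSO with Hck plus Nef and 100% = Hck alone without Nef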
Runt-CBFb TRFRET = Runt-CBFb binding inhibition; shares compounds with Runt-CBFb FRET; TR-FRET RUNX1 Runt domain-CBFb binding; AID 1502; inhibition, % at 20 µM; 20% of 480 active; in the data active = inhibition above about 40%
The depositor's hits bear a star; ? = inconclusive; . = not tested or not shown.

SMILES	Runt-SMMHC FRET	Runt-CBFb FRET	RanGTP-Imp inh	CaV13 ICDI inh	Hck-Nef inh	Runt-CBFb TRFRET
Nc1c(S(=O)(=O)c2cccs2)c2nc3ccccc3nc2n1CC1CCCO1 (stereo unspecified)	17.6	6.6	.	-8.5	12.0	.
C=CCNC(=O)/C(C#N)=C/c1c(N(Cc2ccccc2)Cc2ccccc2)nc2ccccn2c1=O	71.0*	51.1*	3.7	-3.1	2.5	-8.5
CSc1ccc(C(=S)N2CCN(C)CC2)cc1	38.8	54.5*	-0.5	.	1.0	-9.7
CN1/C(=C\C(=O)c2cccs2)Sc2ccccc21	93.9*	52.5*	?	10.5	49.8	-0.1
CN1/C(=C/C(=O)C2CCC2)Sc2ccccc21	25.2	51.4*	3.6	-8.3	3.1	7.5
O=C(CC1C(=O)NCCN1C(=O)Nc1ccccc1)Nc1cccc(C(F)(F)F)c1 (stereo unspecified)	0.9	0.0	-0.1	-5.2	14.5	.
COc1cc(OC)cc(C(=O)/C=C2\Sc3ccccc3N2C)c1	47.7	56.8*	1.5	-4.4	-4.2	6.3
COc1cc(S(=O)(=O)Nc2ccc(C)cc2)ccc1N=Cc1c(C)c(C#N)c(=O)n(C)c1O	12.0	-235.5	-13.3	-11.0	14.7	.
COc1ccc2nc(SCC(=O)NCc3ccc4c(c3)OCO4)[nH]c2c1	-1.5	0.6	7.6	-5.5	5.8	.
CCCCC(=O)NNC(=S)NC(=O)c1ccc([N+](=O)[O-])cc1	22.3	53.6*	2.8	-20.5	22.2	-20.3
CN(C(=O)c1ccccn1)c1nnc(-c2cccnc2)s1	-2.0	82.1*	.	.	1.5	-6.3
COc1cccc(-c2cc(C(=O)Nc3cccnc3)c3ccccc3n2)c1	.	.	?	-3.2	.	.
CCn1c(SCC(=O)NCC2CCCO2)nnc1-c1c[nH]c2ccccc12 (stereo unspecified)	-2.9	3.5	4.9	.	6.2	.
COc1cccc2[nH]c3c(N4CCCCC4)ncnc3c12	-7.2	-1.0	5.5	-8.6	5.9	.
COc1ccc(NC(=O)Nc2ccc3[nH]ccc3c2)cc1	.	.	4.0	-4.4	.	.
CCCN(C(=O)Cn1c(C(F)(F)F)nc2ccccc21)C1CCS(=O)(=O)C1 (stereo unspecified)	.	.	0.8	-1.1	.	.
CCOC(=O)C1=C(Cc2ccc(C)cc2)C(=O)c2ccccc2C1=O	50.7*	50.3*	-11.1	-6.6	-3.1	-50.6
O=C(CSc1ncnc2ccccc12)c1cccs1	90.2*	53.6*	1.3	-4.0	20.3	-28.1
CN1CCN(C(=O)c2ccccc2NC(=O)c2ccc(C(C)(C)C)cc2)CC1	.	.	7.7	.	.	.
N#Cc1ccc(C(=O)Nc2cccc3ncccc23)c(F)c1	-5.7	0.9	-0.5	-4.4	1.5	.
O=C(OCc1cccc([N+](=O)[O-])c1)c1cc2ccccc2oc1=O	.	.	-3.8	-15.3	.	.
CCn1nc(NS(=O)(=O)c2ccccc2)c2cc3ccccc3nc21	.	.	1.7	-2.5	.	.
CCOc1ccc(CCN2C(=S)N([C@@H](CC(C)C)CN3CCCC3CN3C(=S)NC[C@@H]3Cc3ccc(O)cc3)C[C@@H]2Cc2ccccc2)cc1 (stereo partly specified)	.	.	.	-8.8	.	.
Cc1n[nH]c(C)c1Sc1ccccc1N	-1.4	-1.7	-2.9	-20.8	27.0	.
COc1cccc2[nH]c3c(Cl)ncnc3c12	2.2	52.2*	2.6	-18.0	3.4	27.5
SMILES	Runt-SMMHC FRET	Runt-CBFb FRET	RanGTP-Imp inh	CaV13 ICDI inh	Hck-Nef inh	Runt-CBFb TRFRET
COc1ccc(C2C(C#N)=C(N)N(Nc3ccccc3)C3=C2C(=O)CC(C)(C)C3)cc1C (stereo unspecified)	101.5*	61.5*	3.3	-6.8	0.5	-2.8
O=C(/C=C/c1ccccc1[N+](=O)[O-])c1ccc(F)cc1	-2.7	1.1	-3.4	-3.2	-15.4	.
CCN(CC)c1ccc2cc(C(=O)Nc3cccnc3N3CCOCC3)c(=O)oc2c1	79.2*	59.0*	.	.	.	16.8
Cc1cccc(/C=N\Nc2cn[nH]c(=O)c2Cl)c1	3.1	-0.9	2.6	-3.6	46.0	.
Cn1c(=O)cc(OCC(=O)NCc2ccccn2)c2ccccc21	-8.6	-0.1	1.9	-5.1	1.8	.
CN1CCN(C(=S)c2ccc(Br)cc2)CC1	43.8	50.2*	?	-8.5	1.7	5.9
O=C(CSc1ccc2ccccc2c1)Nc1nc2ccccc2[nH]1	0.8	0.4	-4.4	-2.6	2.1	.
